Measured values reported in ChEMBL document CHEMBL1124668, “Solid-phase synthesis of 16 potent (selective and nonselective) in vivo antagonists of oxytocin” (J Med Chem, 1989).
Starred links: 1 amine or outer side, 2 acyl side, 3 side chain; linkers in the order of their positions; H or OH if unused. Positions of bridges follow the written chain, without caps; N, C: chain ends. Non-standard residues stand in square brackets, D forms with d. Residues, ends and D or L forms follow the SMILES beside them. X1 = O=C(CC1(S[*:2])CCCCC1)[*:1]; Orn = NCCC[C@H](N)C(=O)O

What was measured:
Rattus norvegicus [1] = experiment: (§1) Antivasopressor activity in vivo in phenoxybenzamine pre-treated rats.; format: functional, organism-based; conditions: read-out: pA2 (converted)
Method in brief: (§2)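 Rats pretreated with phenoxybenzamine, under urethane anesthesia; antagonist given iv; agonist USP Posterior Pituitary Reference Standard; read-out is pressor response. Effective dose (nmol/kg) is the dose that cuts the response to 2X units of agonist to that of 1X unit, interpolated semilogarithmically from bracketing doses. pA2 assumes a 67 mL/kg distribution volume. SEM is given where there are ≥4 independent estimates.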

Rattus norvegicus [2] = experiment: Antioxytocic potencies (change in interuterine pressure) in vivo in estrogen pre-treated rats.; format: functional, organism-based; conditions: read-out: pA2 (converted)
Method in brief: (§3)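 Rats pretreated with estrogen, under urethane anesthesia; antagonist given iv; read-out is change in integrated intrauterine pressure; agonist synthetic oxytocin. Effective dose (nmol/kg) is the dose that cuts the response to 2X units of agonist to the response to 1X unit, interpolated on a semilog scale from doses above and below it. pA2 is derived assuming a 67 mL/kg distribution volume.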

Rattus norvegicus [3] = species: Rattus norvegicus; experiment: Antioxytoxic activity in vitro in isolated uteri from estrogen pretreated rats suspended in Mg supplemented Dyke-Hastings solution.; format: functional; conditions: read-out: pA2 (converted)
Method in brief: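 Isolated rat uterus in bath medium with Mg2+; agonist USP Posterior Pituitary Reference Standard. pA2 is the −log of the effective molar antagonist concentration that reduces the response to a dose of agonist to the response to half that dose. It is interpolated semilogarithmically from concentrations above and below it. SEM is given where there are ≥4 independent estimates.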

Rattus norvegicus [4] = species: Rattus norvegicus; experiment: Antioxytoxic activity in vitro in isolated uteri from estrogen pretreated rats suspended in Mg-free Dyke-Hastings solution.; conditions: read-out: pA2 (converted)
Rattus norvegicus [5] = experiment: as §1; format: functional; method in brief: as §2
Rattus norvegicus [6] = experiment: In vivo inhibition of estrogen induced changes in interuterine pressure in rats.; format: functional; method in brief: as §3

Row | SMILES | Kb (Rattus norvegicus [1]) | Kb (Rattus norvegicus [2]) | Kb (Rattus norvegicus [3]) | Kb (Rattus norvegicus [4]) | ED (Rattus norvegicus [5]) | ED (Rattus norvegicus [6])
1 | CC[C@H](C)[C@@H]1NC(=O)C(Cc2ccc(OC)cc2)NC(=O)CC(C)(C)SSC[C@@H](C(=O)N2CCC[C@H]2C(=O)N[C@@H](CCCN=C(N)N)C(=O)NCC(N)=O)NC(=O)[C@H](CC(N)=O)NC(=O)[C@H](C(C)C)NC1=O (stereo in doubt) | 3.47 nM | 26.9 nM | 7.76 nM | 17.8 nM | – | –
2 | CC[C@H](C)[C@@H]1NC(=O)[C@H](Cc2ccc(OC)cc2)NC(=O)CC2(CCCCC2)SSC[C@@H](C(=O)N2CCC[C@H]2C(=O)N[C@@H](CCCN)C(=O)N[C@@H](Cc2ccc(O)cc2)C(N)=O)NC(=O)[C@H](CC(N)=O)NC(=O)[C@H]([C@@H](C)O)NC1=O (Y(Me)ITNCP[Orn]Y-NH2; linker N-5 via X1) | 95.5 nM | 14.8 nM | 5.25 nM | 23.4 nM | – | –
3 | CC[C@H](C)[C@@H]1NC(=O)C(Cc2ccc(OC)cc2)NC(=O)CC2(CCCCC2)SSC[C@@H](C(=O)N2CCC[C@H]2C(=O)N[C@@H](CCCN=C(N)N)C(=O)NCC(N)=O)NC(=O)[C@H](CC(N)=O)NC(=O)[C@H](CCC(N)=O)NC1=O (stereo in doubt) | 8.32 nM | 15.8 nM | 3.24 nM | 1.91 nM | – | –
4 | CC[C@H](C)[C@@H]1NC(=O)[C@H](Cc2ccc(OC)cc2)NC(=O)CC2(CCCCC2)SSC[C@@H](C(=O)N2CCC[C@H]2C(=O)N[C@@H](CCCN)C(=O)N[C@@H](CCCN=C(N)N)C(N)=O)NC(=O)[C@H](CC(N)=O)NC(=O)[C@H]([C@@H](C)O)NC1=O [listing 1 of 2 here] | 11 nM | 28.8 nM | 5.5 nM | 20.4 nM | – | –
5 | CC[C@H](C)[C@@H]1NC(=O)[C@H](Cc2ccc(OC)cc2)NC(=O)CC2(CCCCC2)SSC[C@@H](C(=O)N2CCC[C@H]2C(=O)N[C@@H](CCCN)C(=O)N[C@@H](C)C(N)=O)NC(=O)[C@H](CC(N)=O)NC(=O)[C@H]([C@@H](C)O)NC1=O [listing 1 of 2 here] | 112 nM | 34.7 nM | 6.31 nM | 24 nM | – | –
6 | CC[C@H](C)[C@@H]1NC(=O)[C@H](Cc2ccc(OC)cc2)NC(=O)CC2(CCCCC2)SSC[C@@H](C(=O)N2CCC[C@H]2C(=O)N[C@@H](CCCN)C(=O)N[C@@H](CC(C)C)C(N)=O)NC(=O)[C@H](CC(N)=O)NC(=O)[C@H]([C@@H](C)O)NC1=O (Y(Me)ITNCP[Orn]L-NH2; linker N-5 via X1) | 407 nM | 26.9 nM | 3.47 nM | 16.6 nM | – | –
7 | CC[C@H](C)[C@@H]1NC(=O)C(Cc2ccc(OC)cc2)NC(=O)CC2(CCCCC2)SSC[C@@H](C(=O)N2CCC[C@H]2C(=O)N[C@@H](CCCCN)C(=O)NCC(N)=O)NC(=O)[C@H](CC(N)=O)NC(=O)[C@H](CCC(N)=O)NC1=O (stereo in doubt) | 20.9 nM | 58.9 nM | 15.5 nM | 23.4 nM | – | –
8 | CC[C@H](C)[C@@H]1NC(=O)C(Cc2ccc(OC)cc2)NC(=O)CC(C)(C)SSC[C@@H](C(=O)N2CCC[C@H]2C(=O)N[C@@H](CCCN=C(N)N)C(=O)NCC(N)=O)NC(=O)[C@H](CC(N)=O)NC(=O)[C@H](CCC(N)=O)NC1=O (stereo in doubt) | 3.55 nM | 24.5 nM | 1.95 nM | 0.759 nM | – | –
9 | CC[C@H](C)[C@@H]1NC(=O)[C@H](Cc2ccc(OC)cc2)NC(=O)CC2(CCCCC2)SSC[C@@H](C(=O)N2CCC[C@H]2C(=O)N[C@@H](CCCN)C(=O)N[C@@H](C)C(N)=O)NC(=O)[C@H](CC(N)=O)NC(=O)[C@H]([C@@H](C)O)NC1=O [listing 2 of 2 here] | – | – | – | – | 8.1 nM/kg | 2.4 nM/kg
10 | COc1ccc(C[C@@H]2NC(=O)CC3(CCCCC3)SSC[C@@H](C(=O)N3CCC[C@H]3C(=O)N[C@@H](CCCN=C(N)N)C(=O)NCC(N)=O)NC(=O)[C@H](CC(N)=O)NC(=O)[C@H](CCC(N)=O)NC(=O)[C@H](Cc3ccccc3)NC2=O)cc1 | – | – | – | – | 0.16 nM/kg | 17 nM/kg
11 | CC[C@H](C)[C@@H]1NC(=O)[C@H](Cc2ccc(OC)cc2)NC(=O)CC2(CCCCC2)SSC[C@@H](C(=O)N2CCC[C@H]2C(=O)N[C@@H](CCCN)C(=O)N[C@@H](CCCN=C(N)N)C(N)=O)NC(=O)[C@H](CC(N)=O)NC(=O)[C@H]([C@@H](C)O)NC1=O [listing 2 of 2 here] | – | – | – | – | 0.76 nM/kg | 2.3 nM/kg
